Assay results taken from ChEMBL document CHEMBL3627681, “Synthesis and biological evaluation of 1,3-diaryl pyrazole derivatives as potential antibacterial and anti-inflammatory agents” (2015).
Converted amounts (≈) assume the structure as drawn.

The compounds below were run on Staphylococcus aureus (assay: Ratio of gatifloxacin MIC to compound MIC for quinolone-resistant Staphylococcus aureus CCARM 3519 after 24 hrs by two-fold serial dilution method). Conditions: not given.
Type: functional
Compound N=C(N)N/N=C/c1cn(-c2ccc([N+](=O)[O-])cc2[N+](=O)[O-])nc1-c1ccc(Cl)cc1Cl has a Ratio of 2.

The compounds below were run on Staphylococcus aureus (assay: Antibacterial activity against quinolone-resistant Staphylococcus aureus CCARM 3519 after 24 hrs by two-fold serial dilution method). Conditions: CCARM 3519, 24 h.
Type: functional
Outline: (§1)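 Broth microdilution in Mueller-Hinton broth. Bacteria grown to mid-log phase, diluted 1000-fold, and inoculated at 10⁵ CFU/mL. Test compounds in DMSO, final DMSO not above 0.05%, final concentrations 64-0.5 µg/mL. Incubation 24 h at 37 °C, growth read as absorbance at 650 nm. MIC taken as the lowest concentration giving complete growth inhibition. Run three times.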
Cc1ccc(-c2nn(-c3ccc([N+](=O)[O-])cc3[N+](=O)[O-])cc2/C=N/NC(=N)N)c(C)c1 was tested, and the MIC was 4 µg/mL (≈ 9.47 µM).
Cc1ccc(-c2nn(-c3ccccc3)cc2/C=N/NC(=N)N)cc1 showed an MIC of 4 µg/mL (≈ 12.6 µM).
Compound N=C(N)N/N=C/c1cn(-c2ccc([N+](=O)[O-])cc2[N+](=O)[O-])nc1-c1ccc(Cl)cc1Cl has an MIC of 2 µg/mL (≈ 4.32 µM).

What follows are compounds tested on Staphylococcus aureus (assay: Ratio of gatifloxacin MIC to compound MIC for quinolone-resistant Staphylococcus aureus CCARM 3505 after 24 hrs by two-fold serial dilution method). Conditions: not given.
Type: functional
In the case of N=C(N)N/N=C/c1cn(-c2ccc([N+](=O)[O-])cc2[N+](=O)[O-])nc1-c1ccc(Cl)cc1Cl, the Ratio is reported as 4.

What follows are compounds tested on Mus musculus (assay: Antiinflammatory activity in mouse assessed as inhibition of xylene-induced ear edema at 50 mg/kg, ip administered 30 mins before xylene challenge relative to control). Conditions: not given.
Type: functional
Outline: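 Mice received compound freshly dissolved in DMSO, 50 mg/kg ip at 0.05 mL/20 g body weight; vehicle controls got DMSO alone. After 30 min, 20 µL xylene was applied to the right ear. After a further 30 min, 7 mm plugs were cut from treated and untreated ears and edema taken as their weight difference. Result is % edema reduction versus vehicle controls.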
Work on Cc1ccc(-c2nn(-c3ccc([N+](=O)[O-])cc3[N+](=O)[O-])cc2/C=N/NC(=N)N)c(C)c1 yielded an inhibition in vivo at 50 mg/kg of 79.6%.
With Cc1ccc(-c2nn(-c3ccccc3)cc2/C=N/NC(=N)N)cc1 the inhibition in vivo at 50 mg/kg was 86.5%.
For N=C(N)N/N=C/c1cn(-c2ccc([N+](=O)[O-])cc2[N+](=O)[O-])nc1-c1ccc(Cl)cc1Cl, the inhibition in vivo at 50 mg/kg was 61.9%.

Each compound was assayed on Staphylococcus aureus (assay: Antibacterial activity against methicillin-resistant Staphylococcus aureus CCARM 3506 after 24 hrs by two-fold serial dilution method). Conditions: CCARM 3506, 24 h.
Type: functional
Outline: as §1
For Cc1ccc(-c2nn(-c3ccc([N+](=O)[O-])cc3[N+](=O)[O-])cc2/C=N/NC(=N)N)c(C)c1, the MIC was 2 µg/mL (≈ 4.73 µM).
Cc1ccc(-c2nn(-c3ccccc3)cc2/C=N/NC(=N)N)cc1 gave an MIC of 2 µg/mL (≈ 6.28 µM).
N=C(N)N/N=C/c1cn(-c2ccc([N+](=O)[O-])cc2[N+](=O)[O-])nc1-c1ccc(Cl)cc1Cl was tested, and the MIC was 2 µg/mL (≈ 4.32 µM).

What follows are compounds tested on Staphylococcus aureus (assay: Antibacterial activity against Staphylococcus aureus 209 after 24 hrs by two-fold serial dilution method). Conditions: Staphylococcus aureus, 209, 24 h.
Type: functional
Outline: as §1
Cc1ccc(-c2nn(-c3ccc([N+](=O)[O-])cc3[N+](=O)[O-])cc2/C=N/NC(=N)N)c(C)c1 showed an MIC of 4 µg/mL (≈ 9.47 µM).
Compound Cc1ccc(-c2nn(-c3ccccc3)cc2/C=N/NC(=N)N)cc1 has an MIC of 4 µg/mL (≈ 12.6 µM).
Compound N=C(N)N/N=C/c1cn(-c2ccc([N+](=O)[O-])cc2[N+](=O)[O-])nc1-c1ccc(Cl)cc1Cl has an MIC of 2 µg/mL (≈ 4.32 µM).

Each compound was assayed on Pseudomonas aeruginosa (assay: Antibacterial activity against Pseudomonas aeruginosa 2004 after 24 hrs by two-fold serial dilution method). Conditions: Pseudomonas aeruginosa, 2004, 24 h.
Type: functional
Outline: (§2)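 Broth microdilution in Mueller-Hinton broth over final concentrations of 64–0.5. Bacteria were grown to mid-log phase and diluted 1000-fold, then inoculated at 10⁵ CFU/mL. Compounds were dissolved in DMSO, with final DMSO at most 0.05%. Plates were incubated 24 h at 37 °C and growth read as absorbance at 650 nm. MIC is the concentration giving complete growth inhibition. Three independent runs.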
In the case of Cc1ccc(-c2nn(-c3ccc([N+](=O)[O-])cc3[N+](=O)[O-])cc2/C=N/NC(=N)N)c(C)c1, the MIC is reported as > 64 µg/mL.
Cc1ccc(-c2nn(-c3ccccc3)cc2/C=N/NC(=N)N)cc1 was tested, and the MIC was 16 µg/mL (≈ 50.3 µM).
With N=C(N)N/N=C/c1cn(-c2ccc([N+](=O)[O-])cc2[N+](=O)[O-])nc1-c1ccc(Cl)cc1Cl the MIC was > 64 µg/mL.

The compounds below were run on Staphylococcus aureus (assay: Antibacterial activity against methicillin-resistant Staphylococcus aureus CCARM 3167 after 24 hrs by two-fold serial dilution method). Conditions: CCARM 3167, 24 h.
Type: functional
Outline: as §1
With Cc1ccc(-c2nn(-c3ccc([N+](=O)[O-])cc3[N+](=O)[O-])cc2/C=N/NC(=N)N)c(C)c1 the MIC was 2 µg/mL (≈ 4.73 µM).
Compound Cc1ccc(-c2nn(-c3ccccc3)cc2/C=N/NC(=N)N)cc1 has an MIC of 2 µg/mL (≈ 6.28 µM).
In the case of N=C(N)N/N=C/c1cn(-c2ccc([N+](=O)[O-])cc2[N+](=O)[O-])nc1-c1ccc(Cl)cc1Cl, the MIC is reported as 2 µg/mL (≈ 4.32 µM).

What follows are compounds tested on Escherichia coli (assay: Antibacterial activity against Escherichia coli CCARM 1356 after 24 hrs by two-fold serial dilution method). Conditions: CCARM 1356, 24 h.
Type: functional
Outline: as §2
Cc1ccc(-c2nn(-c3ccc([N+](=O)[O-])cc3[N+](=O)[O-])cc2/C=N/NC(=N)N)c(C)c1 gave an MIC of 8 µg/mL (≈ 18.9 µM).
For Cc1ccc(-c2nn(-c3ccccc3)cc2/C=N/NC(=N)N)cc1, the MIC was 8 µg/mL (≈ 25.1 µM).
Compound N=C(N)N/N=C/c1cn(-c2ccc([N+](=O)[O-])cc2[N+](=O)[O-])nc1-c1ccc(Cl)cc1Cl has an MIC of 8 µg/mL (≈ 17.3 µM).

The compounds below were run on Staphylococcus aureus (assay: Antibacterial activity against Staphylococcus aureus RN4220 after 24 hrs by two-fold serial dilution method). Conditions: RN4220, 24 h.
Type: functional
Outline: as §1
Work on Cc1ccc(-c2nn(-c3ccc([N+](=O)[O-])cc3[N+](=O)[O-])cc2/C=N/NC(=N)N)c(C)c1 yielded an MIC of 2 µg/mL (≈ 4.73 µM).
Cc1ccc(-c2nn(-c3ccccc3)cc2/C=N/NC(=N)N)cc1 gave an MIC of 2 µg/mL (≈ 6.28 µM).
N=C(N)N/N=C/c1cn(-c2ccc([N+](=O)[O-])cc2[N+](=O)[O-])nc1-c1ccc(Cl)cc1Cl was tested, and the MIC was 2 µg/mL (≈ 4.32 µM).

The compounds below were run on Staphylococcus aureus (assay: Antibacterial activity against quinolone-resistant Staphylococcus aureus CCARM 3505 after 24 hrs by two-fold serial dilution method). Conditions: CCARM 3505, 24 h.
Type: functional
Outline: as §1
For Cc1ccc(-c2nn(-c3ccc([N+](=O)[O-])cc3[N+](=O)[O-])cc2/C=N/NC(=N)N)c(C)c1, the MIC was 2 µg/mL (≈ 4.73 µM).
Work on Cc1ccc(-c2nn(-c3ccccc3)cc2/C=N/NC(=N)N)cc1 yielded an MIC of 4 µg/mL (≈ 12.6 µM).
N=C(N)N/N=C/c1cn(-c2ccc([N+](=O)[O-])cc2[N+](=O)[O-])nc1-c1ccc(Cl)cc1Cl showed an MIC of 2 µg/mL (≈ 4.32 µM).

These compounds were tested on Streptococcus mutans (assay: Antibacterial activity against Streptococcus mutans 3065 after 24 hrs by two-fold serial dilution method). Conditions: Streptococcus mutans, 3065, 24 h.
Type: functional
Outline: as §2
Cc1ccc(-c2nn(-c3ccc([N+](=O)[O-])cc3[N+](=O)[O-])cc2/C=N/NC(=N)N)c(C)c1 showed an MIC of 4 µg/mL (≈ 9.47 µM).
Cc1ccc(-c2nn(-c3ccccc3)cc2/C=N/NC(=N)N)cc1 was tested, and the MIC was 8 µg/mL (≈ 25.1 µM).
With N=C(N)N/N=C/c1cn(-c2ccc([N+](=O)[O-])cc2[N+](=O)[O-])nc1-c1ccc(Cl)cc1Cl the MIC was 4 µg/mL (≈ 8.63 µM).

These compounds were tested on Escherichia coli (assay: Ratio of moxifloxacin MIC to compound MIC for Escherichia coli CCARM 1356 after 24 hrs by two-fold serial dilution method). Conditions: not given.
Type: functional
Work on Cc1ccc(-c2nn(-c3ccc([N+](=O)[O-])cc3[N+](=O)[O-])cc2/C=N/NC(=N)N)c(C)c1 yielded a Ratio of 16.
Cc1ccc(-c2nn(-c3ccccc3)cc2/C=N/NC(=N)N)cc1 was tested, and the Ratio was 16.
N=C(N)N/N=C/c1cn(-c2ccc([N+](=O)[O-])cc2[N+](=O)[O-])nc1-c1ccc(Cl)cc1Cl gave a Ratio of 16.

Each compound was assayed on Candida albicans (assay: Antifungal activity against Candida albicans 7535 by two-fold serial dilution method). Conditions: not given.
Type: functional
With Cc1ccc(-c2nn(-c3ccc([N+](=O)[O-])cc3[N+](=O)[O-])cc2/C=N/NC(=N)N)c(C)c1 the MIC was 2 µg/mL (≈ 4.73 µM).
With Cc1ccc(-c2nn(-c3ccccc3)cc2/C=N/NC(=N)N)cc1 the MIC was 2 µg/mL (≈ 6.28 µM).
N=C(N)N/N=C/c1cn(-c2ccc([N+](=O)[O-])cc2[N+](=O)[O-])nc1-c1ccc(Cl)cc1Cl was tested, and the MIC was 2 µg/mL (≈ 4.32 µM).

Each compound was assayed on Salmonella typhimurium (assay: Antibacterial activity against Salmonella typhimurium 2421 after 24 hrs by two-fold serial dilution method). Conditions: Salmonella enterica, 2421, 24 h.
Type: functional, Salmonella enterica subsp. enterica serovar Typhimurium
Outline: as §2
Cc1ccc(-c2nn(-c3ccc([N+](=O)[O-])cc3[N+](=O)[O-])cc2/C=N/NC(=N)N)c(C)c1 gave an MIC of 8 µg/mL (≈ 18.9 µM).
Work on Cc1ccc(-c2nn(-c3ccccc3)cc2/C=N/NC(=N)N)cc1 yielded an MIC of 8 µg/mL (≈ 25.1 µM).
Compound N=C(N)N/N=C/c1cn(-c2ccc([N+](=O)[O-])cc2[N+](=O)[O-])nc1-c1ccc(Cl)cc1Cl has an MIC of 8 µg/mL (≈ 17.3 µM).

The compounds below were run on Staphylococcus aureus (assay: Antibacterial activity against Staphylococcus aureus 503 after 24 hrs by two-fold serial dilution method). Conditions: Staphylococcus aureus, 503, 24 h.
Type: functional
Outline: as §1
Cc1ccc(-c2nn(-c3ccc([N+](=O)[O-])cc3[N+](=O)[O-])cc2/C=N/NC(=N)N)c(C)c1 was tested, and the MIC was 4 µg/mL (≈ 9.47 µM).
Cc1ccc(-c2nn(-c3ccccc3)cc2/C=N/NC(=N)N)cc1 was tested, and the MIC was 4 µg/mL (≈ 12.6 µM).
N=C(N)N/N=C/c1cn(-c2ccc([N+](=O)[O-])cc2[N+](=O)[O-])nc1-c1ccc(Cl)cc1Cl showed an MIC of 2 µg/mL (≈ 4.32 µM).

Each compound was assayed on Pseudomonas aeruginosa (assay: Antibacterial activity against Pseudomonas aeruginosa 2742 after 24 hrs by two-fold serial dilution method). Conditions: Pseudomonas aeruginosa, 2742, 24 h.
Type: functional
Outline: as §2
In the case of Cc1ccc(-c2nn(-c3ccc([N+](=O)[O-])cc3[N+](=O)[O-])cc2/C=N/NC(=N)N)c(C)c1, the MIC is reported as > 64 µg/mL.
Cc1ccc(-c2nn(-c3ccccc3)cc2/C=N/NC(=N)N)cc1 showed an MIC of 32 µg/mL (≈ 101 µM).
N=C(N)N/N=C/c1cn(-c2ccc([N+](=O)[O-])cc2[N+](=O)[O-])nc1-c1ccc(Cl)cc1Cl was tested, and the MIC was > 64 µg/mL.

What follows are compounds tested on Staphylococcus aureus (assay: Ratio of moxifloxacin MIC to compound MIC for quinolone-resistant Staphylococcus aureus CCARM 3505 after 24 hrs by two-fold serial dilution method). Conditions: not given.
Type: functional
Work on N=C(N)N/N=C/c1cn(-c2ccc([N+](=O)[O-])cc2[N+](=O)[O-])nc1-c1ccc(Cl)cc1Cl yielded a Ratio of 2.

These compounds were tested on Escherichia coli (assay: Antibacterial activity against Escherichia coli KCTC 1924 after 24 hrs by two-fold serial dilution method). Conditions: KCTC 1924, 24 h.
Type: functional
Outline: as §2
Cc1ccc(-c2nn(-c3ccc([N+](=O)[O-])cc3[N+](=O)[O-])cc2/C=N/NC(=N)N)c(C)c1 showed an MIC of 2 µg/mL (≈ 4.73 µM).
For Cc1ccc(-c2nn(-c3ccccc3)cc2/C=N/NC(=N)N)cc1, the MIC was 2 µg/mL (≈ 6.28 µM).
Compound N=C(N)N/N=C/c1cn(-c2ccc([N+](=O)[O-])cc2[N+](=O)[O-])nc1-c1ccc(Cl)cc1Cl has an MIC of 2 µg/mL (≈ 4.32 µM).
